Here are results for seven molecules from ChEMBL document CHEMBL4673177, “Structure-activity relationships of sulfonamides derived from carvacrol and their potential for the treatment of Alzheimer''s disease” (RSC Med Chem, 2020).

Data set [1] has as its system Mus musculus. Nature of the data set: Anxiolytic-like activity in STZ-induced mouse model of Alzheimer's disease assessed as open arm time permanency at 30 mg/kg, ip treated from 3 to 12 days starting from 3 days post initial STZ stimulation and measured on day 14 by elevated plus maze test (reference value: 37.6%). The format is functional. The note with it: time 3-12 day.

In data set [2] the test system is Mus musculus. Nature of the data set: Anxiolytic-like activity in STZ-induced mouse model of Alzheimer's disease assessed as open arm frequency at 30 mg/kg, ip treated from 3 to 12 days starting from 3 days post initial STZ stimulation and measured on day 14 by elevated plus maze test (reference value: 51.17%). The format is functional. The note with it: time 3-12 day.

For the next data set, the target named is Acetylcholinesterase (Homo sapiens, UniProt P22303). As to the kind of experiment: Inhibition of AChE (unknown origin) using acetylthiocholine iodide as substrate preincubated for 15 mins followed by substrate addition and measured after 30 mins by Ellman's method. Background: Ellman's reagent forms a yellow product with free thiols.
Sequence of Acetylcholinesterase (P22303 whole entry): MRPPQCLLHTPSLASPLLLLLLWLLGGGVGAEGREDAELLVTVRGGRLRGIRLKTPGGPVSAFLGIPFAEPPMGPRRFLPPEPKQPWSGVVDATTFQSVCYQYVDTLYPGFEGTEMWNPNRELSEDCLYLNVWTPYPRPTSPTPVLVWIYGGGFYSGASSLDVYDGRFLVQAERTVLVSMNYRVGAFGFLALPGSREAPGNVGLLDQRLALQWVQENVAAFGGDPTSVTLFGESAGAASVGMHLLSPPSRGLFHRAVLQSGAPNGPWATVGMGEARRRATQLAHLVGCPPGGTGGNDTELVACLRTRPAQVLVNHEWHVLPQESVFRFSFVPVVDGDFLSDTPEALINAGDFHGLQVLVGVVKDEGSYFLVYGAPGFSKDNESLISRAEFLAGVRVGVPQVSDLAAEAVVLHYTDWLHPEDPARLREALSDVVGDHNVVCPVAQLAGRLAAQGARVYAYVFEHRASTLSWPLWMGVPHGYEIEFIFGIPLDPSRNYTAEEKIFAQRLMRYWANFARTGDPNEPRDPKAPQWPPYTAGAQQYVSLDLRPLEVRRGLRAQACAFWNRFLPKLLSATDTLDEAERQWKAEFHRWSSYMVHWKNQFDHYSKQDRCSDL
Data set [3] deals with Mus musculus. Nature of the data set: Antialzheimer activity in streptozotocin-induced mouse model of memory impairment assessed as median time of avoidance latency descent at 30 mg/kg, ip treated from 3 to 12 days starting from 3 days post initial STZ stimulation and measured on day 16 by avoidance test (reference value: 14 sec). The format is functional. The note with it: time 3-12 day. Put shortly:
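3-month-old female mice (25.0–30.0 g), STZ given i.c.v. as 3 μL of 2.5 mg mL-1 solution, repeated after 48 h. Vehicle or compound dosed i.p. until day 12. Training: shock 0.4 mA for 2 s on stepping down from the platform. Next-day test session without shock; descent latency timed. Reported as median with interquartile interval. N = 8–10 per group.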

Data set [4] in a line: Effect on locomotory activity in STZ-induced mouse model of Alzheimer's disease assessed as number of crossing 30 mg/kg, ip treated from 3 to 12 days by open field test (reference value: 114.00 +/- 3.12). The note with it: in vivo, time 3-12 day. The format is organism-based.
A short description of data set [5]: Effect on behavioral activity in STZ-induced mouse model of Alzheimer's disease assessed as rearing at 30 mg/kg, ip treated from 3 to 12 days by open field test (reference value: 53.60 +/- 1.62). The format is ADME, organism-based. The note with it: in vivo, time 3-12 day.
Data set [6] concerns Mus musculus. As to the kind of experiment: Antioxidant activity in STZ-induced mouse model of Alzheimer's disease assessed as reduction in TBARS level in brain at 30 mg/kg, ip treated from 3 to 12 days starting from 3 days post initial STZ stimulation and measured on day 17 by spectrophotometric method. The note with it: time 3-12 day. The format is functional, organism-based. Put shortly: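 After the final behavioural test, brain homogenate (phosphate buffer pH 7.4, 3000g for 15 min) used for TBARS. The mixture was vortexed and centrifuged at 4000g for 10 min. The organic layer was read at 532 nm.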

Data set [7] relates to Mus musculus. Nature of the data set: Antioxidant activity in STZ-induced mouse model of Alzheimer's disease assessed as increase in GSH level in brain at 30 mg/kg, ip treated from 3 to 12 days starting from 3 days post initial STZ stimulation and measured on day 17 by spectrophotometric method. The format is functional, organism-based. The note with it: time 3-12 day. Summed up: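 Brains collected one day after the last behavioural test, homogenized in phosphate buffer pH 7.4 and spun at 3000g for 15 min. Whole-brain GSH in the supernatant measured by a modified Beutler method, absorbance at 412 nm. Quantified against a GSH standard curve (5–50 μg); expressed as nmol GSH/mg protein.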

Data set [8] has as its system Mus musculus. As to the kind of experiment: Antialzheimer activity in streptozotocin-induced mouse model of memory impairment assessed as median time of avoidance latency descent at 0.5 mg/kg, ip treated from 3 to 12 days starting from 3 days post initial STZ stimulation and measured on day 16 by avoidance test (reference value: 14 sec). The format is functional. The note with it: time 3-12 day.

For data set [9], the system named is Mus musculus. As to the kind of experiment: Anxiolytic-like activity in STZ-induced mouse model of Alzheimer's disease assessed as open arm frequency at 0.5 mg/kg, ip treated from 3 to 12 days starting from 3 days post initial STZ stimulation and measured on day 14 by elevated plus maze test (reference value: 51.17%). The format is functional. The note with it: time 3-12 day. Put shortly:
(§1)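 Female mice given STZ i.c.v. twice (48 h apart) were treated i.p. until day 12. Each mouse was placed in the centre of the elevated plus maze facing a closed arm and observed for 5 min. N about 8–10 per group.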

Data set [10] in a line: Effect on behavioral activity in STZ-induced mouse model of Alzheimer's disease assessed as rearing at 0.5 mg/kg, ip treated from 3 to 12 days by open field test (reference value: 53.60 +/- 1.62). The format is organism-based. The note with it: in vivo, time 3-12 day.
Data set [11] deals with Mus musculus. Nature of the data set: Anxiolytic-like activity in STZ-induced mouse model of Alzheimer's disease assessed as open arm time permanency at 0.5 mg/kg, ip treated from 3 to 12 days starting from 3 days post initial STZ stimulation and measured on day 14 by elevated plus maze test (reference value: 37.6%). The format is functional. The note with it: time 3-12 day. Put shortly: as §1

The nature of data set [12]: Effect on locomotory activity in STZ-induced mouse model of Alzheimer's disease assessed as number of crossing 0.5 mg/kg, ip treated from 3 to 12 days by open field test (reference value: 114.00 +/- 3.12). The format is organism-based. The note with it: in vivo, time 3-12 day.

Calls of active or inactive are those of the source. No cut-off for these calls is given here.

The term IC50 denotes the concentration that inhibits the measured activity by half. A high value points to lower potency. As for `Cc1cc(S(=O)(=O)NCc2ccccn2)c(C(C)C)cc1O`, the Activity in the data set with Mus musculus [1] is given as 76%; in the data set with Mus musculus [2] it was 69.44%; in [4], 102.45; in data set [5], 46.17. Also, the IC50 at Acetylcholinesterase is 6.99 µM. In addition, the Time with Mus musculus [3] stood at 72 s.

Take `Cc1ccc(C(C)C)cc1O` [CARVACROL]: the IC50 against Acetylcholinesterase turned out to be 284 µM.

With `Cc1cc(S(=O)(=O)Nc2ccccc2O)c(C(C)C)cc1O`, the Activity in the data set on Mus musculus [1] was 42%; in the data set with Mus musculus [2], 41.9%; in data set [4] it was 107; in [5], 44.56. On Acetylcholinesterase, the IC50 came out at 8.74 µM. The outcome with Mus musculus [6] and in the data set with Mus musculus [7] was Active. The Time in the data set with Mus musculus [3] turned out to be 107 s.

As to `Cc1cc(S(=O)(=O)NN)c(C(C)C)cc1O`, the Activity with Mus musculus [1] was determined as 17.1%; in the data set with Mus musculus [2], 43.31%; in data set [4], 98.45; in data set [5], 44.18. The molecule also displayed an IC50 against Acetylcholinesterase of 9.24 µM. Besides, the outcome in the data set with Mus musculus [6] and in the data set on Mus musculus [7] was Active. Also, the Time with Mus musculus [3] is 130 s.

In the case of `COc1ccc2c3c1O[C@H]1C[C@@H](O)C=C[C@@]31CCN(C)C2` [GALANTAMINE], in the data set with Mus musculus [8], the Time is recorded as 122.5 s. For the same molecule, the Activity in the data set with Mus musculus [9] stood at 22.3%; in [10], 54.23; in the data set on Mus musculus [11], 6.6%; in [12], 122.5.

For `Cc1cc(S(=O)(=O)Nc2cnccn2)c(C(C)C)cc1O`, the Activity in the data set on Mus musculus [1] is 19.3%; in the data set on Mus musculus [2], 47.7%; in [4], 108.34; in [5] it was 50.17. On Acetylcholinesterase, this molecule yielded an IC50 of 7.34 µM. The result in the data set with Mus musculus [6] and in the data set on Mus musculus [7] was Active. In addition, the Time in the data set with Mus musculus [3] is recorded as 80 s.

For `Cc1cc(S(=O)(=O)N2CCOCC2)c(C(C)C)cc1O`, the Activity amounted to 14.3% in the data set with Mus musculus [1], 25.11% in the data set with Mus musculus [2], 116.3 in data set [4] and 43.8 in data set [5]. Further, the IC50 at Acetylcholinesterase came to 5.64 µM. Besides, the outcome with Mus musculus [6] and in the data set with Mus musculus [7] was Active. Besides, in the data set with Mus musculus [3], the Time is given as 116.5 s.
